Source: ChEMBL document CHEMBL1157795, “Structure-activity relationship of an ozonide carboxylic acid (OZ78) against Fasciola hepatica” (2010)
Activity calls are given as the source filed them. The calls are words filed in the database; no cut-off is given here.

Legend:
Fasciola hepatica [1] = assay: Antiparasitic activity against Fasciola hepatica infected in rat assessed as reduction in worm burden at 100 mg/kg, po administered as single dose measured after 6 days post treatment; type: functional; set-up: scale not given: the % may be the effect or the level left
Summary of the method: (§1)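 Female Wistar rats (~100 g) infected with ~20 F. hepatica metacercariae each; at 8 weeks post-infection given a single 100 mg/kg oral dose as suspension in 7% (v/v) Tween 80 / 3% (v/v) EtOH. Killed by CO2 on day 6 post-treatment; adult flukes recovered from bile ducts and livers. Mean total worm burden compared with untreated controls; cures scored; Kruskal-Wallis test, 5% level.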

Fasciola hepatica [2] = assay: Antiparasitic activity against Fasciola hepatica infected in rat assessed as induction of cure at 100 mg/kg, po administered as single dose measured after 6 days post; type: functional, organism-based; set-up: dose 100 mg/kg; summary of the method: as §1
Fasciola hepatica [3] = assay: Antiparasitic activity against Fasciola hepatica infected in rat assessed as reduction in worm burden at 50 mg/kg, po administered as single dose measured after 6 days post treatment; type: functional; set-up: scale not given: the % may be the effect or the level left
Summary of the method: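 Female Wistar rats (~100 g), each infected with ~20 F. hepatica metacercariae, dosed orally once at 8 weeks post-infection with 50 mg/kg suspended in 7% (v/v) Tween 80 plus 3% (v/v) EtOH. Day 6 after treatment: CO2 sacrifice, adult flukes counted from bile ducts and liver. Worm burden reduction versus untreated control rats (mean totals); Kruskal-Wallis significance.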

| Structure (SMILES) | Activity (Fasciola hepatica [1]) [%] | Activity (Fasciola hepatica [2]) | Activity (Fasciola hepatica [3]) [%] |
| --- | --- | --- | --- |
| O=C(O)C[C@H]1CC[C@]2(CC1)OO[C@]1(O2)C2CC3CC1CC(C2)C3F (some centres not stated) | 76 | – | – |
| O=C(C[C@H]1CC[C@]2(CC1)OO[C@]1(O2)C2CC3CC(C2)CC1C3)NO | 34 | inactive | – |
| O=C(O)C[C@H]1CC[C@]2(CC1)OO[C@]1(O2)C2CC3CC(C2)CC1C3 | 100 | Active | – |
| O=C(O)C[C@H]1CC[C@]2(CC1)OO[C@]1(O2)C2CC3CC1CC(C2)C3(F)F | 80 | inactive | – |
| CCOC(=O)C[C@H]1CC[C@]2(CC1)OO[C@]1(O2)C2CC3CC(C2)CC1C3 | – | – | 36 |
| CCOP(=O)([O-])C[C@H]1CC[C@]2(CC1)OO[C@]1(O2)C2CC3CC(C2)CC1C3.[K+] | 16 | inactive | – |
| NNC(=O)C[C@H]1CC[C@]2(CC1)OO[C@]1(O2)C2CC3CC(C2)CC1C3 | 12 | inactive | – |
| O=C(O)C[C@@H]1CCC[C@]2(C1)OOC1(O2)C2CC3CC(C2)CC1C3 (relative stereo) | 90 | – | – |
| O=C([O-])CN1CC[C@]2(CC1)OO[C@]1(O2)C2CC3CC(C2)CC1C3.[Na+] | 0 | inactive | – |
| O=C(O)C[C@H]1CC[C@@]2(CC1)OO[C@@]1(O2)C2CC3CC(C2)CC1C3 | 95 | – | – |
| C[C@H]1[C@H](OC(=O)CCC(=O)O)O[C@@H]2O[C@@]3(C)CC[C@H]4[C@H](C)CC[C@@H]1[C@@]24OO3 [ARTESUNATE] | 30 | – | – |
| N=C(N)NC(=O)C[C@H]1CC[C@]2(CC1)OO[C@]1(O2)C2CC3CC(C2)CC1C3 | 0 | inactive | – |
| COC(=O)C[C@H]1CC[C@]2(CC1)OO[C@]1(O2)C2CC3CC(C2)CC1C3 | 99 | – | – |
| O=C(O)CC[C@H]1CC[C@]2(CC1)OO[C@]1(O2)C2CC3CC(C2)CC1C3 | 14 | inactive | – |
| CS(=O)(=O)NC(=O)C[C@H]1CC[C@]2(CC1)OO[C@]1(O2)C2CC3CC(C2)CC1C3 | 100 | Active | – |
| O=C(O)[C@H]1CC[C@]2(CC1)OO[C@]1(O2)C2CC3CC(C2)CC1C3 | 52 | – | – |
| O=C(O)C[C@H]1CC[C@]2(CC1)OC[C@]1(O2)C2CC3CC(C2)CC1C3 | 0 | inactive | – |
| O=C(O)C[C@H]1CCCC[C@@]12OOC1(O2)C2CC3CC(C2)CC1C3 (some centres not stated) | 46 | inactive | – |
| O=C(O)C[C@H]1CC[C@@]2(CC1)C[C@@]1(OO2)C2CC3CC(C2)CC1C3 | 7 | inactive | – |
| O=C(O)C[C@H]1CC[C@]2(CC1)OO[C@]1(O2)C2CC3CC1C[C@@](F)(C3)C2 | 80 | – | – |
| O=C(C[C@H]1CC[C@]2(CC1)OO[C@]1(O2)C2CC3CC(C2)CC1C3)NCCS(=O)(=O)[O-].[Na+] | 0 | inactive | – |
| O=C(O)C[C@H]1CC[C@]2(CC1)OO[C@]1(O2)C2CCCC1CCC2 | 51 | inactive | – |
| NC(=O)C[C@H]1CC[C@]2(CC1)OO[C@]1(O2)C2CC3CC(C2)CC1C3 | 7 | inactive | – |
| O=C(O)C(=O)NC[C@H]1CC[C@]2(CC1)OO[C@]1(O2)C2CC3CC(C2)CC1C3 | 14 | inactive | – |
| O=C(O)C[C@H]1CC[C@]2(CC1)OO[C@@]1(CCCCC1)O2 | 0 | inactive | – |
| O=C(C[C@H]1CC[C@]2(CC1)OO[C@]1(O2)C2CC3CC(C2)CC1C3)N1CCNCC1 | 0 | inactive | – |
| O=C(O)CNC(=O)C[C@H]1CC[C@]2(CC1)OO[C@]1(O2)C2CC3CC(C2)CC1C3 | 86 | – | – |
| O=C(O)C(C(=O)O)[C@H]1CC[C@]2(CC1)OO[C@]1(O2)C2CC3CC(C2)CC1C3 | 0 | inactive | – |
